ChEMBL document CHEMBL1137336, “Structure-function correlation of chloroquine and analogues as transgene expression enhancers in nonviral gene delivery” (J Med Chem, 2006)
Calls of active or inactive are those of the source. The rule behind the calls is not given here.

Experiments:
HepG2 [1] = assay: Uptake of CDP/plasmid pGL3-CV polyplexes in HepG2 cells after 30 mins; format: ADME, cell-based; conditions: human, hepg2, 0.5 h
Nucleic Acid [2] = assay: Displacement of plasmid pGL3-CV from CDP/plasmid pGL3-CV polyplexes at 2.5 mM; format: nucleic-acid assay
Procedure, shortened: (§1)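 pGL3-CV (2 µg, 0.6 pmol) complexed with CDP (24 µg, 4 nmol), diluted in PBS and held 30 min at 25 °C. Mixed with compound for a further 30 min at 25 °C, then passed through a 100 nm membrane presoaked with matching compound concentration. Free DNA in filtrate measured by DAPI fluorescence (ex 350/em 465 nm). % released = (If−I0)/(It−I0)×100.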

Nucleic Acid [3] = assay: Displacement of plasmid pGL3-CV from CDP/plasmid pGL3-CV polyplexes at 5 to 20 mM; format: nucleic-acid assay; procedure, shortened: as §1
Nucleic Acid [4] = assay: Transcription of plasmid pGL3-CV upto 2.5 mM relative to control; format: nucleic-acid assay
HepG2 [5] = assay: Uptake in human HepG2 cells after 4 hrs in presence of CDP/plasmid pGL3-CV polyplexes; format: ADME, cell-based; conditions: hepg2, 4 h
Procedure, shortened: (§2)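 HepG2 cells (2 × 10⁶) incubated at 37 °C in Opti-MEM (pH 7.4) with 100 µM compound, with or without CDP/pDNA (20 nmol/3 pmol). At set times, washed with cold PBS with and then without compound, lysed, and diluted in 0.1 N NaOH. Fluorescence read at ex 360/em 465 nm, converted by standard curve, and cellular concentration calculated assuming a cell volume of 3 × 10⁻⁶ µL.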

HepG2 [6] = assay: Viability of human HepG2 cells at 200 uM; format: functional
Procedure, shortened: (§3)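 Cells plated at 5 × 10⁴/well 24 h ahead and rinsed with PBS. CDP/pGL3-CV polyplexes (1 µg DNA, charge ratio 5 +/-) applied in Opti-MEM with compound for 4 h at 37 °C, 5% CO₂, then medium replaced. After another 44 h, lysates assayed for luciferase in duplicate, expressed as RLU/mg protein. Viability taken as total lysate protein by modified Lowry (DC) assay, normalized to cells transfected with naked DNA.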

HepG2 [7] = assay: Transfection of CDP/plasmid pGL3-CV in HepG2 cells at 200 uM after 48 hrs by luciferase assay; format: functional, Homo sapiens; procedure, shortened: as §3
HepG2 [8] = assay: Uptake of CDP/plasmid pGL3-CV polyplexes in HepG2 cells after 2 hrs; format: ADME, cell-based; conditions: human, hepg2, 2 h
HepG2 [9] = assay: Transfection of CDP/plasmid pGL3-CV in HepG2 cells at 150 uM after 48 hrs by luciferase assay; format: functional, Homo sapiens; procedure, shortened: as §3
HepG2 [10] = assay: Viability of human HepG2 cells at 150 uM; format: functional; procedure, shortened: as §3
Nucleic Acid [11] = assay: Displacement of plasmid pGL3-CV from CDP/plasmid pGL3-CV polyplexes at 20 mM; format: nucleic-acid assay; procedure, shortened: as §1
HeLa [12] = assay: Transfection of CDP/plasmid pGL3-CV in HeLa cells at 200 uM after 48 hrs by luciferase assay; format: functional, Homo sapiens; procedure, shortened: as §3
Nucleic Acid [13] = assay: Exclusion of picogreen dye from plasmid pGL3-CV at 1 mM; format: nucleic-acid assay
Procedure, shortened: (§4)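 CDP/pGL3-CV polyplexes diluted 2.5× in water, then mixed 1:1 with compound at twice the final concentration. Incubated 5 min at room temperature, then combined with an equal volume of PicoGreen diluted 200× in 10 mM HEPES. Fluorescence read at ex 488/em 535 nm; exclusion taken as loss of dye fluorescence.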

Nucleic Acid [14] = assay: Exclusion of picogreen dye from plasmid pGL3-CV at 0.5 mM; format: nucleic-acid assay; procedure, shortened: as §4
HeLa [15] = assay: Viability of human HeLa cells at 200 uM; format: functional; procedure, shortened: as §3
Nucleic Acid [16] = assay: Binding affinity to plasmid pGL3-CV assessed as retardation of movement in gel at 100 uM; format: nucleic-acid assay
Procedure, shortened: (§5)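 pGL3-CV plasmid mixed with compound across 0.1-10 mM, each solution held ~10 min, then loading buffer and Borax buffer (0.025 M, pH 8.4) added. Run on 0.5% agarose gel containing ethidium bromide in TAE (40 mM Tris-acetate, 1 mM EDTA). Mobility compared with untreated plasmid.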

Nucleic Acid [17] = assay: Binding affinity to plasmid pGL3-CV assessed as retardation of movement in gel at 1 mM; format: nucleic-acid assay; procedure, shortened: as §5
Nucleic Acid [18] = assay: Displacement of plasmid pGL3-CV from CDP/plasmid pGL3-CV polyplexes at 500 uM; format: nucleic-acid assay; procedure, shortened: as §1
HepG2 [19] = assay: Uptake in human HepG2 cells at 100 uM after 4 hrs; format: ADME, cell-based; conditions: hepg2, 4 h; procedure, shortened: as §2
Nucleic Acid [20] = assay: Binding affinity to plasmid pGL3-CV assessed as retardation of movement in gel at 10 mM; format: nucleic-acid assay; procedure, shortened: as §5
HepG2 [21] = assay: Uptake in human HepG2 cells at 100 uM after 30 mins; format: ADME, cell-based; conditions: hepg2, 0.5 h; procedure, shortened: as §2
Nucleic Acid [22] = assay: Exclusion of picogreen dye from plasmid pGL3-CV at 4 mM; format: nucleic-acid assay; procedure, shortened: as §4
HepG2 [23] = assay: Viability of human HepG2 cells at 20 uM; format: functional; procedure, shortened: as §3
HepG2 [24] = assay: Transfection of CDP/plasmid pGL3-CV in HepG2 cells at 20 uM after 48 hrs by luciferase assay; format: functional, Homo sapiens; procedure, shortened: as §3
HepG2 [25] = assay: Viability of human HepG2 cells at 100 uM; format: functional; procedure, shortened: as §3
HepG2 [26] = assay: Transfection of CDP/plasmid pGL3-CV in HepG2 cells at 100 uM after 48 hrs by luciferase assay; format: functional, Homo sapiens; procedure, shortened: as §3

Compound	Activity (Nucleic Acid [4]) [%]	Activity (HepG2 [6]) [%]	Activity (HepG2 [7]) [RLU/mg]	Activity (HepG2 [9]) [RLU/mg]	Activity (HepG2 [10]) [%]	Activity (HeLa [12]) [RLU/mg]	Activity (HeLa [15]) [%]	other results
CCN(CC)CCCC(C)Nc1ccnc2ccccc12 (configuration not stated)	75	100	2700000					Activity (HepG2 [1]): 18.8%; Activity (Nucleic Acid [2]): < 3%; Activity (Nucleic Acid [3]): 10%; Drug uptake (HepG2 [5]): 2 mM; Activity (HepG2 [8]): 75.5%
CC(C)CCCC(C)Nc1ccnc2cc(Cl)ccc12 (configuration not stated)	75			4700000	89			
CC(C)NCCNCCNc1ccnc2cc(Cl)ccc12	75	74	22000000					
CCN(CC)CCCC(C)Nc1ccncc1 (configuration not stated)		85	6400000			82000	101	Activity (HepG2 [1]): 12.8%; Activity (HepG2 [8]): 76.2%
CC(Nc1ccnc2cc(Cl)ccc12)C(=O)O (configuration not stated)	75			4300000	84			
CCN(CC)CCCC(C)Nc1c2ccc(Cl)cc2nc2ccc(OC)cc12 (configuration not stated) [QUINACRINE]								Activity (HepG2 [23]): 57%; Activity (HepG2 [24]): 25000000 RLU/mg
NCCCN1CCN(CCCNc2ccnc3cc(Cl)ccc23)CC1	75							Activity (HepG2 [25]): 74%; Activity (HepG2 [26]): 20000000 RLU/mg

Further lines, with some results ahead:

Activity (Nucleic Acid [4]) [%]	Compound	Activity (HepG2 [6]) [%]	Activity (HepG2 [7]) [RLU/mg]	Activity (HepG2 [9]) [RLU/mg]	Activity (HepG2 [10]) [%]	Activity (HeLa [12]) [RLU/mg]	Activity (HeLa [15]) [%]	other results
75	CCN(CC)CCCC(C)Nc1ccnc2cc(Cl)ccc12 (configuration not stated) [CHLOROQUINE]	60	16000000			4300000	82	Activity (Nucleic Acid [11]): 50%; Activity (HepG2 [1]): 11.9%; Activity (Nucleic Acid [13]): 23%; Activity (Nucleic Acid [14]): 23%; Drug uptake (HepG2 [5]): 13 mM; Activity (Nucleic Acid [16]): inactive; Activity (Nucleic Acid [17]): inactive; Activity (HepG2 [8]): 67.7%; Activity (Nucleic Acid [18]): 10%; Drug uptake (HepG2 [19]): 12 mM
75	CCN(CC)CCCC(C)Nc1ccnc2cc(C(F)(F)F)ccc12 (configuration not stated)	61	170000000			6700000	83	Activity (Nucleic Acid [11]): 70%; Activity (Nucleic Acid [20]): Active; Drug uptake (HepG2 [21]): 11 mM; Activity (Nucleic Acid [13]): 30%; Activity (Nucleic Acid [14]): 30%; Drug uptake (HepG2 [5]): 13 mM; Activity (Nucleic Acid [22]): 100%; Activity (Nucleic Acid [18]): 40%
75	NCCN(CCN)CCNc1ccnc2cc(Cl)ccc12			25000000	83			
75	CN(C)CCNc1ccnc2cc(Cl)ccc12			25000000	64			
75	CCN(CC)CCOc1ccnc2cc(Cl)ccc12					230000	92	Activity (Nucleic Acid [13]): 17%; Activity (Nucleic Acid [14]): 17%
